Source: PubChem BioAssay (several laboratories)
Diaph act CS – activates diaphorase or chemically reduces, flagging diaphorase assay artifacts; Diaphorase/resazurin coupled assay, resorufin fluorescence, 16 min; stronger effect = higher value; 1 = vehicle wells, 0 = NADH-free wells; activation factor at 20 µM; hit rate 0.005% among 190,000; AID 1229;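 active = diaphorase activity raised at least twofold by the compound at 20 µM; inactive = activation factor below 2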
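Material: bacterial diaphorase enzyme (C. kluyveri); amount: enzyme 0.07 U/mL final; reagent: NADH substrate 0.114 mM plus resazurin dye 0.1 mM, final; doses: single compound dose of 20 µM, 1% DMSO final; timing: 16 min enzyme reaction, ambient temperature; measured by: fluorescence of resorufin, 544 nm excitation, 590 nm emission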
HKDC1 inhibitor – inhibitors of human hexokinase HKDC1; Q2TB90; recombinant HKDC1, G6PDH/diaphorase resazurin coupled fluorescence; inhibition, % at 20 µM; hit rate 0.16% among 340,000;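 active = inhibition above about 35% when tested at 20 µM, limit read from the data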;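 note: plate controls were DMSO wells with enzyme for no effect and DMSO wells lacking enzyme for full effect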
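Assay system: in-house recombinant HK5 (HKDC1) enzyme. Input: HKDC1 at 5 µg/mL. Medium: Tris pH 8.0 buffer with MgCl2, Tween-20, BSA, BME. Dosing: single 20 µM dose. Schedule: 90 min reaction incubation at room temperature, dark. Signal: resazurin-to-resorufin fluorescence via G6PDH and diaphorase coupling, 525/613 nm. Controls: DMSO-enzyme wells negative, buffer-substituted wells positive.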
Diaph inh CS – counter-screen for diaphorase-based assays: diaphorase inhibitors and chemical oxidizers. diaphorase resazurin-to-resorufin fluorescence, NADH, 16 min; bacterial (C. kluyveri) enzyme, not human. AID 1217. inhibition, % at 20 µM. hit rate 0.69% among 190,000;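 active = primary screen inhibition at 20 µM above a set limit, cut at about 50% in these data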;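 note: plate controls were DMSO with full reaction for no effect and wells lacking NADH for full effect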
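Benchmarks: positive control wells lacking NADH, neutral wells with DMSO only. System: bacterial diaphorase enzyme (C. kluyveri). Input: 0.14 U/mL diaphorase, enzyme working solution. Detection: resorufin fluorescence, excitation 544 nm, emission 590 nm. Times: 16-min room-temperature incubation before reading.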
Fh CTSL1 inh – blocks F. hepatica cathepsin L1 in PFM18AAP counter-screen | recombinant F. hepatica cathepsin L1, Z-Leu-Arg-MCA fluorescence | inhibition, % at 5.96 µM | hit rate 0.49% among 300,000;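 active = inhibition above the mean of all tested compounds plus 3 SD, set per screening campaign, cut at about 17% in these data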;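 note: 0% = plate median of test compound wells and 100% = 1 µM Z-Phe-Ala-diazomethylketone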
ATG4B inhibitor – blocks human ATG4B protease cleavage of LC3 substrate. Q9Y4P1. ATG4B cleavage of LC3-PLA2, NBD-HPC fluorescence, 1 h. inhibition, % at 8.33 µM. hit rate 0.51% among 340,000. AID 504462; in the data active = inhibition above about 40%
Target sequence (Q9Y4P1 whole entry, looked up): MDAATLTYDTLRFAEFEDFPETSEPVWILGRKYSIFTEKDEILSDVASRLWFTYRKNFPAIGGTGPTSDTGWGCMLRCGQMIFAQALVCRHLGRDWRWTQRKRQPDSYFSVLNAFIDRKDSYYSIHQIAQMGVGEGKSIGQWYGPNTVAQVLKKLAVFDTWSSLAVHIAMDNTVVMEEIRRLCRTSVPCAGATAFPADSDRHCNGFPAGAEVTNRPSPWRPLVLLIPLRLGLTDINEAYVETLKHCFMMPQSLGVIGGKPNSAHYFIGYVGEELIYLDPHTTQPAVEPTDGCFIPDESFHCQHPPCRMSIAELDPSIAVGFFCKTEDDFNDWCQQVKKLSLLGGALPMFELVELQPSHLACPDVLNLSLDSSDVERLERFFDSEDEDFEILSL
ATG4B confirm – ATG4B (human) inhibition, single-dose confirmed; shares compounds with ATG4B inhibitor; ATG4B protease fluorescent substrate cleavage assay; inhibition, % at 8.33 µM; hit rate 92% among 320; in the data active = inhibition above about 39%
PLA2 ctr – counter-screen for ATG4B inhibitors: human phospholipase A2 | AID 588402 | purified PLA2, NBD-C6-HPC fluorescence, 45 min | inhibition, % at 8.33 µM | hit rate 66% among 1,600 | shares compounds with ATG4B inhibitor; in the data active = inhibition above about 50%
Target sequence (P04054 whole entry, looked up): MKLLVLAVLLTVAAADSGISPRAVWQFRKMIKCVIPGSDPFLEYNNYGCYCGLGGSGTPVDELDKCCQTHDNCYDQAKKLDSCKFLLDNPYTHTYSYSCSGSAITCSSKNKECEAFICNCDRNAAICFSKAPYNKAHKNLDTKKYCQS
* = called active by the depositor; / = no result shown. A selection: hits, their analogues and other compounds. The true share with any hit is near 1.4%.

SMILES	Diaph act CS	HKDC1 inhibitor	Diaph inh CS	Fh CTSL1 inh	ATG4B inhibitor	PLA2 ctr	others
COc1cc(-c2nnc(SCc3ccccc3Cl)o2)cc(OC)c1OC	0.8	3	20	7	-1	/
COc1ccc(C=O)cc1CN1CCCN(Cc2ccccc2F)S1(=O)=O	/	3	/	-1	53*	56*
O=C(NNc1ccc(C2CCCCC2)cc1)C(O)(c1ccccc1)c1cccs1 (stereo not given)	0.9	3	14	0	67*	70*
Cc1ccc(C)c(N2CCN(C(=O)CCCn3c(=S)[nH]c4cc5c(cc4c3=O)OCO5)CC2)c1	0.7	-1	27	4	52*	62*
CCCc1cc(=O)[nH]c(SCC(=O)N2N=C(c3ccc(Cl)cc3)CC2c2ccco2)n1 (stereo not given)	0.8	-3	15	-8	48*	40	ATG4B confirm=73*
O=S(=O)(Nc1cc2nc3ccccc3nc2n1Cc1ccccc1)c1ccc(Cl)cc1	0.8	-1	20	-3	45*	32
CCOC(=O)CSc1nc2ccccc2c(=O)n1C1CCCC1	0.9	2	14	5	44*	65*
COC(=O)CCCC1=CC2=CC(=O)C(C)(OC(=O)c3cccs3)C(=O)C2=CN1c1ccc(OC)cc1 (stereo not given)	/	19	/	2	-14	/
COc1ccc(CN(C(=O)c2ccco2)c2ccccc2)cc1	0.9	2	13	-2	19	/
c1ccc(-c2ccc(-c3cnc4n3CCCCC4)cc2)cc1	1	-2	5	3	52*	59*
NC(=O)c1ccc(N2CCN(c3ccccc3F)CC2)c([N+](=O)[O-])c1	0.9	-3	10	3	45*	50*
COc1ccc(CNS(=O)(=O)c2cc(CN3C(=O)c4cccnc4C3=O)ccc2OC)cc1	/	-8	/	2	-9	/
COC(=O)c1c(NC(=O)C2Cc3ccccc3C(=O)O2)sc2c1CCCC2 (stereo not given)	0.9	-2	10	1	49*	29	ATG4B confirm=83*
Cc1ccc(-c2csc(/C=C3/SC(C)C(=O)N3CC(=O)Nc3ccccc3F)n2)cc1 (stereo not given)	/	-7	/	/	2	/
NC(=O)c1ccsc1NC(=O)CS(=O)(=O)c1ccc(F)cc1	/	1	/	-1	-6	/
Cc1cccc(C)c1OCc1cc(C(=O)NCc2ccc(Cl)s2)no1	/	-3	/	2	61*	67*
Cc1ccc(O)c(N=Cc2cc(Cc3ccccc3)cc([N+](=O)[O-])c2O)c1	0.4	17	64*	/	79*	76*
O=C(NCc1ccc(F)cc1)c1ccccc1OCc1ccccc1	0.8	10	16	0	47*	52*
COc1ccccc1NS(=O)(=O)c1cccc(NC(=O)NCCCl)c1	/	3	/	-3	1	/
CC1(C)CC(=O)C(=Cc2cn(CCC#N)nc2-c2ccc(F)cc2)C(=O)C1	0.9	0	11	-1	1	/
CCSc1nnnn1-c1ccccc1	0.9	-11	8	-3	-13	/
CCCOc1ccc(/C=C/C(=O)NCc2ccccc2)cc1	0.9	17	9	-6	18	/
COc1ccc(C(=O)OCC(=O)NC2CC2)cc1F	/	-2	/	/	3	/
Clc1cccc(-c2nc(NCc3cccnc3)c3ccccc3n2)c1	0.8	-3	18	5	64*	70*
Cc1ccc(NC(=O)CSc2ccc3nnc(-c4ccccn4)n3n2)cc1	/	-10	/	-1	-1	/
SMILES	Diaph act CS	HKDC1 inhibitor	Diaph inh CS	Fh CTSL1 inh	ATG4B inhibitor	PLA2 ctr	others
COc1ccc(Cc2nnc(SC(C)C(=O)Nc3ccc(F)cc3Cl)o2)cc1 (stereo not given)	/	-6	/	7	4	/
Cc1ccccc1-n1ncc(C(C)NS(=O)(=O)c2ccccc2Cl)c1C (stereo not given)	/	7	/	/	12	/
O=C(CCCOc1ccc(Cl)cc1Cl)N1CCc2ccccc2C1	0.9	-1	10	5	50*	51*
Cc1cccc(NC(=O)c2ccccc2NC(=O)c2ccccc2)n1	/	-4	/	3	-3	/
Brc1ccc(-c2csc(NNC3=NCCCCC3)n2)cc1	0.9	-1	6	3	-12	/
COc1ccc(N=c2oc3c(OC)cccc3cc2C(=O)NCc2ccco2)cc1OC	1	18	2	0	1	/
CC[C@H](C)Cc1cn([C@@H](CCCCNC(=O)OC(C)(C)C)C(=O)NCCCCCCCCCCC(=O)N2CCN(C(=O)OC(C)(C)C)CC2)nn1	/	1	/	3	-8	/
O=C(CSCc1c(F)cccc1Cl)NNC(=S)NC1CCCCC1	/	-4	/	-2	66*	63*
NC(=O)CSc1nnc(-c2cccs2)n1Cc1ccco1	/	-3	/	-3	-10	/
COc1ccc(S(=O)(=O)NCCC(=O)N2CCCN(C)CC2)cc1	/	-3	/	/	1	/
Cc1c(Cl)cccc1NC(=S)NCc1ccccc1Cl	0.8	-2	16	-2	79*	83*
COc1ccccc1NS(=O)(=O)c1cccc(-n2c(O)c(C=Nc3ccccc3C(=O)O)c3ccccc3c2=O)c1	/	24	/	7	51*	74*
COC(=O)[C@H](CC(C)C)NCc1cccc(CN[C@@H](CC(C)C)C(=O)OC)c1	/	-2	/	-1	-8	/
CCOC(=O)C(=NC(C)CC)NNc1cccc(C(F)(F)F)c1 (stereo not given)	0.8	-6	20	1	40*	4
CCO[C@H]1OC(C(N)=O)=C[C@@H](c2ccc(Br)cc2)[C@@H]1CCCO	0.8	-1	18	0	2	/
CCC1=NN2C(=N)/C(=C\c3cccn3-c3ccc(Br)cc3)C(=O)N=C2S1	0.6	-4	41	/	25	/
O=C(CCCOc1ccccc1)N1CCc2ccccc2C1	0.9	0	14	1	15	/
CC1(C)CCCN(C(=O)c2ccc3c(c2NCCO)C(=O)c2ccccc2C3=O)C1	0.6	17	41	3	68*	63*
N#Cc1c(NC(=S)NC(=O)C2CCCC2)sc2c1CCCCC2	0.9	8	13	2	74*	-11
Cc1ccccc1/C=C1\CCCc2ccccc2C1=O	1	3	0	-7	53*	61*
Cc1ccc(C(=O)NC(=S)Nc2ccccc2C(F)(F)F)cc1C	0.7	4	28	-4	45*	47	ATG4B confirm=62*
